Source: publication PMC9635392 (International Journal of Nanomedicine, 2022)
Where a name gives a salt, the structure may show the parent alone.

Legend:
[1] = tested on: PLC/PRF/5 hepatocellular carcinoma cells; experiment: MTT cytotoxicity assay; assay type: cell-based, Human
How it was run: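 PLC/PRF/5 cells grown in DMEM with 10% FBS and penicillin/streptomycin at 37°C, 5% CO2. Seeded at 7×10^3 cells/well in triplicate and left 24 h. Treated 24 h or 48 h with test compound (DMSO stock diluted in DMEM) or nanoparticle formulations (DMEM-suspended, sonicated 10 min). MTT added for 3 h, formazan dissolved in isopropanol, A570 read. Untreated cells set at 100%. IC50 from curve fitting.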

Swiss albino mice = experiment: In vivo biodistribution study; conditions: 5 mg/kg intravenously

For `CNC(=O)c1cc(Oc2ccc(NC(=O)Nc3ccc(Cl)c(C(F)(F)F)c3)cc2)ccn1` [SRFT, Sorafenib tosylate], the IC50 ([1]; Homo sapiens, PLC-PRF-5) was 6 to 8 µM, the “cytotoxicity” value ([1]; PLC/PRF/5, 4–12 µM, 24 h and 48 h) was “concentration-dependent cytotoxicity” and the “sorafenib distribution liver vs kidneys, first hour” value (Swiss albino mice; 1 h) was “accumulated in the kidneys was higher compared to liver”. For the same compound, the “sorafenib distribution liver vs kidneys at 48 h” value (Swiss albino mice; 48 h) was “in kidneys at 48 h was higher than in the liver”.
